Screening results (PubChem)
This is a sample that favours compounds with a hit; in the whole collection about 3.7% have one here.
Exocytosis inh = lytic granule exocytosis inhibition; 360,000 compounds, 0.66% hits; AID 651702; TALL-104 LAMP-1 surface exposure, flow cytometry; cells stimulated with thapsigargin and PMA; inhibition, % at 10 µM;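 active = inhibition above about 55%, limit read from the data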
MC4R antagonist = antagonists of human melanocortin 4 receptor (MC4R). MC4R-expressing cells, MTII-stimulated cAMP, LANCE TR-FRET. inhibition, % at 6.5 µM. 360,000 compounds, 0.48% hits. AID 540295;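 active = inhibition above its plate's cutoff, the mean of tested wells on that plate plus 3 SD, cut at about 29% in these data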;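 also: 0% = Melanotan II alone and 100% = Melanotan II plus saturating MCL0020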
Target sequence (P32245 whole entry, looked up): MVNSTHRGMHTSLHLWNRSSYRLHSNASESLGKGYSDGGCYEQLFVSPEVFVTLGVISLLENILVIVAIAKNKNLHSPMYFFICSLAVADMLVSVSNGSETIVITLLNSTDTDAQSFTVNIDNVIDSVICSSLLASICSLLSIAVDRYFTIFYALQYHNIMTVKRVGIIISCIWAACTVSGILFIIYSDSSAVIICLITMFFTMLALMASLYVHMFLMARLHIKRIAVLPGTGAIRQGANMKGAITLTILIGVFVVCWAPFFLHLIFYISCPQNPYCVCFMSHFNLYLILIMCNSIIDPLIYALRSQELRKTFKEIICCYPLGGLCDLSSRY
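system = U2OS cells with stable human MC4R expression | also added = Melanotan II challenge after compound preincubation | dosing = one concentration, 6.5 µM nominal | incubation = compound 30 min, challenge 1 h, detection 1 h | measured by = TR-FRET with Eu-cAMP and labeled anti-cAMP, 671 nm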
Myeloid diff MLP = myeloid differentiation induction; ER-HoxA9 myeloid progenitors, lysozyme-GFP differentiation, flow cytometry; calls only at 10 µM; 360,000 compounds, 1% hits; AID 624256;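 active = normalized GFP-positive differentiation at or above the plate's own cutoff, the solvent-only control mean plus 3 SD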;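 also: cells exposed to compound for four days before flow analysis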
MC4R barr agon = activates human MC4R beta-arrestin recruitment; U2OS MC4R beta-arrestin complementation, luminescence; percent of melanotan II response, DMSO zero; activation, % at 8.9 µM; 360,000 compounds, 0.98% hits; AID 540308;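 active = activation above a per-plate cutoff, the mean activation of sample wells on that plate plus 3 SD, cut at about 8% in these data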
EBI2 block = EBI2 (human) antagonism; P32249; EBI2 beta-arrestin recruitment, luminescence, 7a,25-OHC stimulated; inhibition, % at 5 µM; 360,000 compounds, 0.81% hits; in the data active = inhibition above about 38%;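 also: enzyme fragment complementation signal reports receptor beta-arrestin coupling in cells; 0% = agonist plus DMSO wells and 100% = wells without agonist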
Target sequence (P32249 whole entry, looked up, the tested form may be a part): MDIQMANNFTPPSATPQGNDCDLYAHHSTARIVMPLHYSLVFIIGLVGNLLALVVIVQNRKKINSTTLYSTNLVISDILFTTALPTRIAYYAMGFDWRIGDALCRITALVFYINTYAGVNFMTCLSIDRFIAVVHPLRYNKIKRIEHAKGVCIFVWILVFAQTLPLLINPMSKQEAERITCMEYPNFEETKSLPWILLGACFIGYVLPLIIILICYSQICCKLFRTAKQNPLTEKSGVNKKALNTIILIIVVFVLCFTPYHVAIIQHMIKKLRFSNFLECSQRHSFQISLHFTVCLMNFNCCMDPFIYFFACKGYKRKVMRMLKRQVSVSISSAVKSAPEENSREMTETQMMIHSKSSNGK
MC4R barr ag = human MC4R beta-arrestin agonism confirmation; 2,400 compounds, 31% hits; activation, % at 8.9 µM; shares compounds with MC4R barr agon; U2OS MC4R beta-arrestin recruitment, luminescence; scaled DMSO 0%, Melanotan II 100%; AID 602192;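 active = mean activation across replicates above the hit cutoff set in the earlier primary screen, cut at about 8% in these data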
MOR DOR agonist = counter-screen for MC4R agonists: agonists of mu-delta opioid heterodimer; shares compounds with MC4R barr agon; U2OS PathHunter beta-arrestin, beta-gal luminescence; percent of deltorphin B response, DMSO zero; activation, % at 9.2 µM; 2,400 compounds, 5.8% hits; AID 602194;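 active = mean activation across replicates exceeds the hit threshold derived in the earlier primary screen, cut at about 18% in these data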;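 also: 100% = deltorphin B at 0.9 µM final and 0% = DMSO alone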
Myeloid diff CP1 = promotes myeloid progenitor differentiation. shares compounds with Myeloid diff MLP. ER-HoxA9 myeloid progenitors, GFP/Mac1 double-positive flow. calls only. 2,300 compounds, 2% hits;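 active = share of green or green-and-red cells above 9 and 9% in run 1 or 4 and 3% in run 2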
GFP autofluor = compound fluorescence in myeloid differentiation counter-screen. 2,300 compounds, 7.4% hits. AID 651707. fluorescence response, % (concentration not given with the values). ER-HoxA9 myeloid progenitors, no estrogen, GFP autofluorescence flow cytometry; vehicle wells 0%, positive control 100%. shares compounds with Myeloid diff MLP;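 active = over 5% cells positive for green fluorescent reporter, or over 2% positive for both it and APC stain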;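 also: range taken on the double positive population between DMSO and positive control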
EBI2 conf = confirmation of human EBI2 receptor antagonists. EBI2 beta-arrestin luminescence, 7a,25-OHC antagonism. 2,400 compounds, 29% hits. inhibition, % at 5 µM. shares compounds with EBI2 block;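 active = inhibition of at least 50%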
EBI2 agonist = EBI2 agonism counter-screen; shares compounds with EBI2 block; EBI2-expressing cells, agonist mode, luminescence, 60 min; 0% vehicle, 100% 7α,25-dihydroxycholesterol control; activation, % at 5 µM; 2,400 tested, under 10 active; AID 652000;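 active = activation of at least 50%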
bGal cs = beta-galactosidase inhibition counter-screen | shares compounds with EBI2 block | 2,400 compounds, 1% hits | purified beta-galactosidase, luminescent Galacton Star, 15 min | inhibition, % at 5 µM;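 active = replicate-average signal at least 3 plate SD below neutral wells, shown as high inhibition, flagging enzyme-inhibiting false positives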;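 also: 0% = DMSO wells with enzyme and 100% = wells lacking enzyme; higher means stronger loss of beta-gal luminescence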
* hit, by the source's call; i = inactive; · = no result given; + = active, no number.

SMILES	Exocytosis inh	MC4R antagonist	Myeloid diff MLP	MC4R barr agon	EBI2 block	MC4R barr ag	MOR DOR agonist	others
c1ccc(-c2sc3ccccc3c2-c2ccc(OCCN3CCCC3)cc2)cc1	-4	-2	i	14*	-15	32*	10	Myeloid diff CP1=i;GFP autofluor=4
CCC(=O)N(Cc1ccco1)c1nc(-c2cc(OC)ccc2OC)cs1	-1	-3	i	9.7*	15	9.1*	5
O=c1oc(-c2cccs2)nc2c1cnn2-c1ccccc1	14	-8	i	0	0	·	·	Myeloid diff CP1=i;GFP autofluor=1
O=C(Nc1cccc(F)c1)c1cc(S(=O)(=O)N2CCOCC2)ccc1N1CCCC1	-2	10	i	0	-5	·	·
CC(NC(=O)COC(=O)CNC(=O)C1CCCCC1)c1ccccc1 (centres undefined)	1	8	i	0	-1	·	·
Cc1ccc(C2=NN(S(=O)(=O)c3ccccc3)C(c3ccccc3O)C2)cc1 (centres undefined)	-1	11	i	12*	-6	9.7*	11
Oc1ccccc1N=Cc1c(O)ccc2oc3c(c12)CCCC3	34	2	i	14*	-4	8.3*	10	Myeloid diff CP1=i;GFP autofluor=3
Cc1cc(-c2cccs2)c2c(n1)sc1c(=O)[nH]c(=O)[nH]c12	0	-6	i	1	-2	·	·	Myeloid diff CP1=i;GFP autofluor=36*
C[C@H]1CN([C@@H](C)CO)C(=O)c2cc(NC(=O)NC3CCCCC3)ccc2O[C@H]1CN(C)C(=O)Nc1ccc(C(F)(F)F)cc1	6	11	i	-1	-1	·	·	Myeloid diff CP1=i;GFP autofluor=0
O=C(Nc1ccc(NC(=O)c2cccs2)c(Cl)c1)c1ccco1	-1	-7	i	-1	-6	·	·
O=C(Nc1ccc2c(c1)OCCO2)C(c1ccccc1)n1c(=O)c(-c2ccco2)nc2ccccc21 (centres undefined)	1	·	i	·	0	·	·
CCOC(=O)c1[nH]c(COC(=O)CCOc2ccccc2OC)c(C(=O)OCC)c1C	-2	5	i	16*	-11	2	6
COC(=O)c1sccc1NC(=O)Nc1ccc(Cl)c(Cl)c1	-6	-1	·	13*	4	3	6
CCOc1ccc2nc(SCC(=O)NC3CCCc4ccccc43)sc2c1 (centres undefined)	-1	-6	i	31*	14	2	3
COc1ccc2sc(-c3ccc(S(C)(=O)=O)cc3)c(C#CCO)c2c1	18	11	i	1	2	·	·
S=C(NCC1CCCO1)N1CCN(c2cccc(Cl)c2)CC1 (centres undefined)	2	-3	i	1	-1	·	·
CCOC(=O)Cc1csc(NC(=O)c2sc3nc4cc(C)ccc4cc3c2N)n1	4	11	i	39*	7	25*	2	Myeloid diff CP1=i;GFP autofluor=1
O=C(CSc1nnc(C2CC2)n1C1CC1)c1ccc(Br)s1	1	-6	i	0	5	·	·
Cc1cc(C(=O)CN2C(=O)C(=O)N(Cc3ccco3)C2=O)c(C)n1CCc1ccc(F)cc1	0	1	i	0	4	·	·	Myeloid diff CP1=i;GFP autofluor=0
CCN(CC)C(=O)c1cccc(-c2csc(C(O)c3ccc(F)c(F)c3)n2)c1 (centres undefined)	2	13	i	-2	6	·	·
COc1ccc(F)cc1-c1cc(NC(C)=O)c2ncc(-c3cc(OC)c(OC)c(OC)c3)n2c1	-7	-54	+	11*	22	9.7*	8	Myeloid diff CP1=i;GFP autofluor=0
CC1CCC(NC(=O)C(Cc2ccccc2)n2cccc2)CC1 (centres undefined)	3	-1	i	-1	20	·	·
O=C(Nc1ccc(-c2nc3c(ccc4ccccc43)o2)cc1)c1ccco1	0	3	+	15*	24	4	6	Myeloid diff CP1=i;GFP autofluor=0
COc1ccccc1CNC(=O)c1ccc(S(=O)(=O)N(C)C)cc1	-2	8	i	-2	1	·	·	Myeloid diff CP1=i;GFP autofluor=0
O=C(O)CNC(=O)C(c1ccccc1)c1ccccc1	0	4	i	-1	-11	·	·
SMILES	Exocytosis inh	MC4R antagonist	Myeloid diff MLP	MC4R barr agon	EBI2 block	MC4R barr ag	MOR DOR agonist	others
CCCCC[C@H](C)N1C[C@H](COCc2ccccc2)Oc2cc(N3CC[C@@H](O)C3)ccc2S1(=O)=O	8	·	i	·	6	·	·
O=C(Nc1ccc2oc(=O)ccc2c1)c1ccc(-c2ccc(Cl)cc2)o1	-1	5	i	0	9	·	·
Cc1cc(C)nc(Nc2nc(C(N)Cc3ccc(C(F)(F)F)cc3)cs2)n1 (centres undefined)	52	-7	i	10*	12	26*	10
COc1ccccc1Cc1c(-c2cccc(Cl)c2)nc2ccc(Br)cn12	0	·	+	·	-3	·	·	Myeloid diff CP1=i;GFP autofluor=41*
COc1ccc2cc(C(=O)N3CCC(Cc4ccccc4)CC3)[nH]c2c1	-10	7	i	10*	77*	8	4	EBI2 conf=53*;EBI2 agonist=1;bGal cs=3
COc1ccc(-c2cc(NC=O)c3ncc(-c4cccc(C(F)(F)F)c4)n3c2)c(OC)c1	12	-27	+	20*	16	13*	1	Myeloid diff CP1=i;GFP autofluor=0
CCCc1cc(=O)[nH]c(SCC(=O)Nc2cc(S(=O)(=O)N3CCOCC3)ccc2Cl)n1	-1	7	i	-2	1	·	·
Cc1sc(NC(=O)CSc2nnc(COc3ccc(Cl)cc3)n2C)c(C#N)c1C	3	4	i	11*	-2	4	7
COC(=O)c1sccc1NC(=O)c1ccc(Cl)s1	-1	15	i	12*	-7	0	2
CC(=O)Nc1cc(-c2ccccc2)cn2c(-c3cccc(C(C)=O)c3)cnc12	50	6	i	21*	21	20*	3
O=C(/C(=N/N=C/c1ccc(O)c(O)c1)c1ccccc1)c1ccccc1	0	17	i	10*	-4	3	11
